Assay [1] addresses Glutamate receptor ionotropic, NMDA 2B (Rattus norvegicus) (UniProt Q00960). In words: Negative allosteric modulation of recombinant rat GluN2B receptor expressed in Xenopus laevis oocytes at 100 uM by two-electrode voltage clamp method. The class given is cell-based. To be noted: Oocyte. The gist of the method:
(§1)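 Two-electrode voltage clamp of Xenopus oocytes expressing rat GluN1 with GluN2A, 2B, 2C or 2D. Holding potential −40 mV in recording solution (mM: 90 NaCl, 1 KCl, 0.5 BaCl2, 0.005 EDTA, 10 HEPES, pH 7.4, 23 °C). Compounds diluted from 20 mM DMSO stocks to 0.05–0.1% final DMSO. IC50 from a Hill fit to the averaged composite concentration–response curve, 5–24 oocytes from 2–4 frogs.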
A general note: In two-electrode clamp one electrode senses voltage and the other passes current.

The target of assay [2] is Glutamate receptor ionotropic, NMDA 2A (Rattus norvegicus) (UniProt Q00959). Put plainly: Negative allosteric modulation of recombinant rat GluN2A receptor expressed in Xenopus laevis oocytes at 100 uM by two-electrode voltage clamp method. The assay is classed as cell-based. Conditions: Oocyte. The essentials:
as §1

For assay [3], the target named is Glutamate receptor ionotropic, NMDA 2C (Rattus norvegicus, UniProt P35439+Q00961). In words: Negative allosteric modulation of recombinant rat GluN2C receptor expressed in Xenopus laevis oocytes by two-electrode voltage clamp method. The assay is classed as cell-based, Oocyte. The gist of the method:
as §1

In assay [4] the target is Glutamate receptor ionotropic, NMDA 2D (Rattus norvegicus, UniProt P35439+Q62645). Put plainly: Negative allosteric modulation of recombinant rat GluN2D receptor expressed in Xenopus laevis oocytes by two-electrode voltage clamp method. The class given is cell-based, Oocyte. The essentials:
as §1

The species named for assay [5] is Rattus norvegicus. In words: Selectivity ratio of IC50 for recombinant rat GluN2B receptor to IC50 for recombinant rat GluN2D receptor. The essentials: (§2)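 Rat GluN1 co-expressed with GluN2A, GluN2B or GluN2D in Xenopus oocytes. Two-electrode voltage clamp at −40 mV in 90 NaCl, 1 KCl, 0.5 BaCl2, 0.005 EDTA, 10 HEPES (mM), pH 7.4, 23 °C; final DMSO 0.1–0.05%. IC50s came from Hill fits to averaged composite concentration-response curves (5–24 oocytes, 2–4 frogs). Ratio is GluN2A or GluN2B IC50 over GluN2D IC50.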

The target of assay [6] is Glutamate receptor ionotropic, NMDA 2B (Rattus norvegicus, UniProt P35439+Q00960). In words: Negative allosteric modulation of recombinant rat GluN2B receptor expressed in Xenopus laevis oocytes by two-electrode voltage clamp method. The class given is cell-based, Oocyte. The essentials:
as §1

The target in assay [7] is Glutamate receptor ionotropic, NMDA 2A (Rattus norvegicus, UniProt P35439+Q00959). Put plainly: Negative allosteric modulation of recombinant rat GluN2A receptor expressed in Xenopus laevis oocytes by two-electrode voltage clamp method. The class given is cell-based, Oocyte. The gist of the method: as §1
Assay [8] is filed under the species Rattus norvegicus. In words: Selectivity ratio of IC50 for recombinant rat GluN2A receptor to IC50 for recombinant rat GluN2D receptor. The essentials:
as §2

Assay [9] deals with Glutamate receptor ionotropic, NMDA 2D (Rattus norvegicus) (UniProt Q62645). Put plainly: Negative allosteric modulation of recombinant rat GluN2D receptor expressed in Xenopus laevis oocytes at 100 uM by two-electrode voltage clamp method. The assay is classed as cell-based. To be noted: Oocyte. The gist of the method:
as §1

The target of assay [10] is Glutamate receptor ionotropic, NMDA 2C (Rattus norvegicus) (UniProt Q00961). Put plainly: Negative allosteric modulation of recombinant rat GluN2C receptor expressed in Xenopus laevis oocytes at 100 uM by two-electrode voltage clamp method. The assay is classed as cell-based. To be noted: Oocyte. The essentials:
as §1

The target in assay [11] is Glutamate receptor ionotropic, NMDA 2D (Homo sapiens, UniProt O15399+Q05586). In words: Inhibition of NMDA GluN2D receptor (unknown origin).
The species entered for the next assay is Homo sapiens. In words: Selectivity ratio of IC50 for NMDA GluN2B receptor (unknown origin) to IC50 for NMDA GluN2D receptor (unknown origin).

Sequence of Glutamate receptor ionotropic, NMDA 2B (Q00960 whole entry, one chain of several): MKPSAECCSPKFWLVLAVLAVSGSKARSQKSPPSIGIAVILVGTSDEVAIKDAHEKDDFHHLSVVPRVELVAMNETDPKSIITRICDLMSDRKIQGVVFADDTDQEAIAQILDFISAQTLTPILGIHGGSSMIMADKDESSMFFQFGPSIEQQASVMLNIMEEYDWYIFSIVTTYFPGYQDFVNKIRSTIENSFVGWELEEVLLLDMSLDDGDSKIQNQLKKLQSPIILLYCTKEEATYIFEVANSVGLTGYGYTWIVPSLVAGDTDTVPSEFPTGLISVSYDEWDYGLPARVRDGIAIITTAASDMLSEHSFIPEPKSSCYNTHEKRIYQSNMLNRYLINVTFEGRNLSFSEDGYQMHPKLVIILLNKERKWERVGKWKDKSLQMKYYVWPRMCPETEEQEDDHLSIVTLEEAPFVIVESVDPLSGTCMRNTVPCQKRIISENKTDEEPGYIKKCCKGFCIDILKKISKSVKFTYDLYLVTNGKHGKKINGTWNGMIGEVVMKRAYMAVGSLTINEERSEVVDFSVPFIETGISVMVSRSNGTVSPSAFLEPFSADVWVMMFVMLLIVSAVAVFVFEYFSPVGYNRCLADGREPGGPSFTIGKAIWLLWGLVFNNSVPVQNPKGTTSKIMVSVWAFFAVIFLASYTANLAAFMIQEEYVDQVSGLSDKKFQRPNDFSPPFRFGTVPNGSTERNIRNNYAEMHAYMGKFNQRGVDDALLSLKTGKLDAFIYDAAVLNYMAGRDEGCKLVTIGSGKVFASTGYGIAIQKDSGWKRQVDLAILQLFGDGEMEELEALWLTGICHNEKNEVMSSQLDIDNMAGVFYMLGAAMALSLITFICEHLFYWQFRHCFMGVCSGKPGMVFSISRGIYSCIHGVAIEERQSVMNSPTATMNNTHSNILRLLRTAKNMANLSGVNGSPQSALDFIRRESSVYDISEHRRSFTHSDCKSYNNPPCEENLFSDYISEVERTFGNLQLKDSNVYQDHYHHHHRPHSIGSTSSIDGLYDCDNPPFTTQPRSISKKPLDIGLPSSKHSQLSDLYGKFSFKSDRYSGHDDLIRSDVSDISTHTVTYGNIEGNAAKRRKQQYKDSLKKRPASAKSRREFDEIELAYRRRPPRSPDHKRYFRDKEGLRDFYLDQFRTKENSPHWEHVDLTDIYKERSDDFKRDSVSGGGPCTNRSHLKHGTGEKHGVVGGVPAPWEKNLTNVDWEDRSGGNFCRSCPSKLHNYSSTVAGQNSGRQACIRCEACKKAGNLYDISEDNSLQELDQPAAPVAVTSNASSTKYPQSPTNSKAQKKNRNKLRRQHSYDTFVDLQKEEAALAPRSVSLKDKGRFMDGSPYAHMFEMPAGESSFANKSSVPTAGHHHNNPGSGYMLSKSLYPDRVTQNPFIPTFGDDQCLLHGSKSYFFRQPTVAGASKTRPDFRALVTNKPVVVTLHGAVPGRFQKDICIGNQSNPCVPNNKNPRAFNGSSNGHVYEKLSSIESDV
Sequence of Glutamate receptor ionotropic, NMDA 2A (Rattus norvegicus) (Q00959 23-1464 limits assumed): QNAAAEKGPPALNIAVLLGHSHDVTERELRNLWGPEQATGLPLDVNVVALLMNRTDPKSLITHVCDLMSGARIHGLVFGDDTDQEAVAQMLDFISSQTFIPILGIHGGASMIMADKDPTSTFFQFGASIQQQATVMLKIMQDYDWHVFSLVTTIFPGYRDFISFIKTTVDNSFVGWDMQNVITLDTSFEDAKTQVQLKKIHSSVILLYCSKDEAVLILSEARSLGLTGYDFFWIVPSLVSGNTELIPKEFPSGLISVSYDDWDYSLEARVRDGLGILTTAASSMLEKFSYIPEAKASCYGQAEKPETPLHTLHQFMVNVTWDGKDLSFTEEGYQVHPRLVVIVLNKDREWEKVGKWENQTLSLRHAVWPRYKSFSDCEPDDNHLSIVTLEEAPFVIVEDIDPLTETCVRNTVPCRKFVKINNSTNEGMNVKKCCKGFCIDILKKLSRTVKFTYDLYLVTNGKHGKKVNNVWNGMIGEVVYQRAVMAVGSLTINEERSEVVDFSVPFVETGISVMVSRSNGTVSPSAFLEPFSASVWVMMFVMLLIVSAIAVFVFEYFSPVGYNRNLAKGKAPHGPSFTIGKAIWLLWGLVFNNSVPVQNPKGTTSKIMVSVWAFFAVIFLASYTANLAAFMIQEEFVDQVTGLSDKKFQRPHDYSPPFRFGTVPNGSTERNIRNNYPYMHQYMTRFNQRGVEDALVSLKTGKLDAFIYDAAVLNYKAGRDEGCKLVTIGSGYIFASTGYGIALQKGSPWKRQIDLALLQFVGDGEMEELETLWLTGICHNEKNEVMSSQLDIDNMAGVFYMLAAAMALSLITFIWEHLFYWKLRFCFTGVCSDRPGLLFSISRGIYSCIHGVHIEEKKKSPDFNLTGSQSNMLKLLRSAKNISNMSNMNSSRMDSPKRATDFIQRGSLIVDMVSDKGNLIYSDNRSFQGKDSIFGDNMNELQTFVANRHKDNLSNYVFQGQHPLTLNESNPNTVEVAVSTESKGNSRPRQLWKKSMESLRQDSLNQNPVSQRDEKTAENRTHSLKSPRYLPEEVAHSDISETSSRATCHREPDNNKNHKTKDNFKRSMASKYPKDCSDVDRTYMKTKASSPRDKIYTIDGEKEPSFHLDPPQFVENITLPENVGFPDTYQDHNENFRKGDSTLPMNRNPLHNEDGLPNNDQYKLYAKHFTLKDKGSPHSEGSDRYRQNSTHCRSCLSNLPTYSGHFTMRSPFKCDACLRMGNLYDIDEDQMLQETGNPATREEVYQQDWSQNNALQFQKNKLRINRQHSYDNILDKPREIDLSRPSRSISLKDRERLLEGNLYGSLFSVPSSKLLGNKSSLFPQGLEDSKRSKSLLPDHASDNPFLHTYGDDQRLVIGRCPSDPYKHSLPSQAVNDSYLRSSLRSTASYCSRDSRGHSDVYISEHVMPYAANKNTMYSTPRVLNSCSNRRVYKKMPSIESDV
Sequence of Glutamate receptor ionotropic, NMDA 2A (Q00959 whole entry, one chain of several): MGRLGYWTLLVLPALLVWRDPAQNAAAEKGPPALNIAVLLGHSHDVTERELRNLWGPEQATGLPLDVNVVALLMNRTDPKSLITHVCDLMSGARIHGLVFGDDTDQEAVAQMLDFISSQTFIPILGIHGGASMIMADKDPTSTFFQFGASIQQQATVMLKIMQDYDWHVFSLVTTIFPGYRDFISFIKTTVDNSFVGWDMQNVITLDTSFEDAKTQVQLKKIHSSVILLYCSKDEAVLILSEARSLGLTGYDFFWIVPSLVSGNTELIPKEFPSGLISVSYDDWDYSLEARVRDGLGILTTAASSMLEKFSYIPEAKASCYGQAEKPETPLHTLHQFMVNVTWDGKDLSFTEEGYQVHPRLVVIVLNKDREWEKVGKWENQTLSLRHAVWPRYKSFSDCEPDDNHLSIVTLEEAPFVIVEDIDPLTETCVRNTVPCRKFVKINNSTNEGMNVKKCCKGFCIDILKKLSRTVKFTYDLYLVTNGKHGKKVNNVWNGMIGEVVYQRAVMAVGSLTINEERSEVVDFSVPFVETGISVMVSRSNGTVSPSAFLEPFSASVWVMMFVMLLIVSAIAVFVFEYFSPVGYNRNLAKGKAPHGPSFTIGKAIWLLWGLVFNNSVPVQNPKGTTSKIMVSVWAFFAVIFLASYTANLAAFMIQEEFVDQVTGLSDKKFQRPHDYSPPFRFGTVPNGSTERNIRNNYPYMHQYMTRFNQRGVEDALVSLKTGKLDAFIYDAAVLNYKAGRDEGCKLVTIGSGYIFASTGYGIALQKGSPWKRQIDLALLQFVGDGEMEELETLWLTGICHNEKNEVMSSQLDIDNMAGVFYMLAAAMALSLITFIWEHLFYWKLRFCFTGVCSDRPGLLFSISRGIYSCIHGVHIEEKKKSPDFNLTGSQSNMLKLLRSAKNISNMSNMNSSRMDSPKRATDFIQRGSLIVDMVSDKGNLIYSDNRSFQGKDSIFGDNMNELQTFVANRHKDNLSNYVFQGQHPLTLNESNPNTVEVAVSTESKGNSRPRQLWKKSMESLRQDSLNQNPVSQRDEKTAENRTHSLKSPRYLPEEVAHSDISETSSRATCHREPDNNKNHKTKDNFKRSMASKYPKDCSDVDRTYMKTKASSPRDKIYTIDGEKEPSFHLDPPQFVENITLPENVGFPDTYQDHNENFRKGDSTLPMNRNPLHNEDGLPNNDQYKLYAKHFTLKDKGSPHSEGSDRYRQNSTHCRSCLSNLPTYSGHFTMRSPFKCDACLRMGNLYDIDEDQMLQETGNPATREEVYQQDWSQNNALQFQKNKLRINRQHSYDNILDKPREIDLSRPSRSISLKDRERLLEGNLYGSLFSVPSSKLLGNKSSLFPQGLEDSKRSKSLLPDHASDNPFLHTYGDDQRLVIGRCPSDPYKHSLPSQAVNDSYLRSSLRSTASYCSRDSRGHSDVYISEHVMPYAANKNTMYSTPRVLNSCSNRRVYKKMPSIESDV

What is called inhibition is the change of the read-out against control, counted positive when it falls. One may read the IC50 as the midpoint of a concentration-inhibition curve. `O=C(O)/C=C/C(=O)N1N=C(c2c(-c3ccccc3)c3cc(Cl)ccc3[nH]c2=O)CC1c1ccc(Br)cc1` (stereo unspecified): the inhibition in assay [1] and in assay [2] was less than 30% each time. Further, the IC50 in assay [3] is 2.1 µM; in [4], 1.4 µM.

As for `O=C(O)CCC(=O)N1N=C(c2c(O)nc3ccc(Cl)cc3c2-c2ccccc2)CC1c1ccccc1` (stereo unspecified), the inhibition in assay [1] and in assay [2] was less than 30% each time.

In the case of `O=C(O)CCC(=O)N1N=C(c2c(-c3ccccc3)c3cc(Cl)ccc3[nH]c2=O)CC1c1ccc2c(c1)OCO2` (stereo unspecified), the Ratio IC50 in the assay listed under Rattus norvegicus [5] was determined as 4. In addition, in assay [2], the inhibition was less than 30%. Further, the IC50 in assay [6] was 90 µM; in [3], 23 µM; in assay [4], 23 µM.

With `O=C(O)CCC(=O)N1N=C(c2c(-c3ccccc3)c3cc(Cl)ccc3[nH]c2=O)CC1c1ccc(Br)cc1` (stereo unspecified), the inhibition in assay [2] was less than 30%. Moreover, the IC50 in [3] came out at 3.6 µM; in assay [4], 3.1 µM.

Take `CN(C)c1ccc(C2CC(c3c(-c4ccccc4)c4cc(Cl)ccc4[nH]c3=O)=NN2C(=O)CCC(=O)O)cc1` (stereo unspecified): the inhibition in assay [1] and in [2] was less than 30% in each case. In addition, the IC50 is 39 µM in assay [3] and 19 µM in assay [4].

As for `COC(=O)/C=C/C(=O)N1N=C(c2c(-c3ccc(Br)cc3)c3ccccc3[nH]c2=O)CC1c1ccc(Cl)cc1` (stereo unspecified), the inhibition in assay [1] and in [2] was less than 30% in each case. Further, the values for the IC50 in assay [3] and in [4] were 59 µM and 95 µM, respectively.

Consider `N#Cc1ccc(-c2c(C3=NN(C(=O)CCC(=O)O)C(c4ccc(Cl)cc4)C3)c(=O)[nH]c3ccccc23)cc1` (stereo unspecified), for which the inhibition in assay [1] was less than 30%. The IC50 in assay [7] stood at 156 µM; in [3] it was 12 µM; in assay [4] it was 7 µM. The Ratio IC50 in the assay filed under Rattus norvegicus [8] amounted to 22.

`N#Cc1cccc(-c2c(C3=NN(C(=O)CCC(=O)O)C(c4ccc(Cl)cc4)C3)c(=O)[nH]c3ccccc23)c1` (stereo unspecified): the inhibition in [1] and in [2] was less than 30% each time. Besides, the 50% inhibitory concentration (IC50) in assay [3] turned out to be 19 µM; in assay [4], 13 µM.

`O=C(O)CCC(=O)N1N=C(c2c(-c3ccc(F)cc3)c3ccccc3[nH]c2=O)CC1c1ccc(Cl)cc1` (stereo unspecified): the Ratio IC50 in the assay listed under Rattus norvegicus [5] amounted to 98; in the assay listed under Rattus norvegicus [8], 36. The IC50 in [7] stood at 21 µM; in assay [6], 57 µM; in assay [3], 1 µM; in assay [4] it was 0.58 µM.

Take `NC(=O)CCC(=O)N1N=C(c2c(-c3ccc(Cl)cc3)c3ccccc3[nH]c2=O)CC1c1ccc(Cl)cc1` (stereo unspecified): the Ratio IC50 in the assay filed under Rattus norvegicus [5] turned out to be 18; in the assay filed under Rattus norvegicus [8], 31. The IC50 in assay [7] came out at 34 µM; in assay [6], 20 µM; in [3] it was 2 µM; in assay [4] it was 1.1 µM.

`COC(=O)c1ccc(C2CC(c3c(-c4ccccc4)c4cc(Cl)ccc4[nH]c3=O)=NN2C(=O)CCC(=O)O)cc1` (stereo unspecified): the inhibition in assay [1] and in assay [2] was less than 30% each time. Further, in assay [3], the IC50 came to 93 µM.

With `COC(=O)CCC(=O)N1N=C(c2c(-c3ccccc3)c3cc(Cl)ccc3[nH]c2=O)CC1c1ccc(Br)cc1` (stereo unspecified), the inhibition in [9], in [10], in [1] and in assay [2] was less than 30% in each case.

As to `O=C(O)CCC(=O)N1N=C(c2c(-c3cc(Cl)cc(Cl)c3)c3ccccc3[nH]c2=O)CC1c1ccc(Cl)cc1` (stereo unspecified), the Ratio IC50 was determined as 19 in the assay listed under Rattus norvegicus [5] and 8 in the assay filed under Rattus norvegicus [8]. Besides, the IC50 in [7] worked out at 5.5 µM; in assay [6], 13 µM; in assay [3], 0.78 µM; in [4], 0.7 µM.

For `O=C(O)CCC(=O)N1N=C(c2c(-c3cccc(F)c3)c3ccccc3[nH]c2=O)CC1c1ccc(Cl)cc1` (stereo unspecified), the Ratio IC50 turned out to be 101 in the assay filed under Rattus norvegicus [5] and 67 in the assay filed under Rattus norvegicus [8]. Moreover, the IC50 in assay [7] turned out to be 46 µM; in assay [6] it was 70 µM; in [3], 1.1 µM; in assay [4] it was 0.69 µM.

Molecule `Cc1ccc2[nH]c(=O)c(C3=NN(C(=O)CCC(=O)O)C(c4ccc(Br)cc4)C3)c(-c3ccccc3)c2c1` (stereo unspecified) showed an IC50 in assay [11] of 2.7 µM. The Ratio IC50 in the assay filed under Homo sapiens is 41.

As for `O=C(O)CCC(=O)N1N=C(c2c(-c3ccc(F)c(Cl)c3)c3ccccc3[nH]c2=O)CC1c1ccc(Cl)cc1` (stereo unspecified), the figures for the Ratio IC50 in the assay listed under Rattus norvegicus [5] and in the assay listed under Rattus norvegicus [8] were 34 and 19, respectively. The IC50 in assay [7] was 19 µM; in assay [6] it was 34 µM; in [3], 1.4 µM; in assay [4], 1 µM.

Turning to `O=C(O)CCC(=O)N1N=C(c2c(-c3cccc(Cl)c3)c3ccccc3[nH]c2=O)CC1c1ccc(Cl)cc1` (stereo unspecified), the Ratio IC50 in the assay listed under Rattus norvegicus [5] is 43; in the assay filed under Rattus norvegicus [8], 20. Further, the half-inhibitory concentration (IC50) in assay [7] amounted to 20 µM; in [6], 43 µM; in assay [3] it was 2.1 µM; in assay [4], 1 µM.

Regarding `O=C(O)CCCC(=O)N1N=C(c2c(-c3ccccc3)c3cc(Cl)ccc3[nH]c2=O)CC1c1ccc(Br)cc1` (stereo unspecified), the Ratio IC50 in the assay listed under Rattus norvegicus [5] turned out to be 23; in the assay listed under Rattus norvegicus [8] it was 20. Moreover, the IC50 in assay [7] is 78 µM; in [6], 90 µM; in [3] it was 6.4 µM; in assay [4] it was 4 µM.

Consider `O=C(O)CCC(=O)N1N=C(c2c(-c3ccccc3)c3cc(Cl)ccc3[nH]c2=O)CC1c1ccc(Cl)cc1` (stereo unspecified), for which the inhibition in assay [1] and in assay [2] was less than 30% in each case. Besides, the IC50 in [3] came out at 5.5 µM; in assay [4], 4.5 µM.

With `COC(=O)CCCN1N=C(c2c(-c3ccc(Cl)cc3)c3ccccc3[nH]c2=O)CC1c1ccc(Cl)cc1` (stereo unspecified), the inhibition in assay [9], in [10], in assay [1] and in assay [2] was less than 30% throughout.

As to `O=C(O)CCC(=O)N1N=C(c2c(-c3ccc(Br)cc3)c3ccccc3[nH]c2=O)CC1c1ccccc1` (stereo unspecified), the Ratio IC50 in the assay listed under Rattus norvegicus [5] turned out to be 12; in the assay filed under Rattus norvegicus [8] it was 7. The IC50 worked out at 64 µM in assay [7], 113 µM in [6], 10 µM in [3] and 9.1 µM in assay [4].

On to `O=C(O)CCC(=O)N1N=C(c2c(-c3ccccc3)c3cc(Cl)ccc3[nH]c2=O)CC1c1ccc(C(=O)O)cc1` (stereo unspecified), for which the inhibition in assay [9], in assay [10], in assay [1] and in assay [2] was less than 30% throughout.

Take `O=C(O)CCC(=O)N1N=C(c2c(-c3ccc(Cl)cc3)c3ccccc3[nH]c2=O)CC1c1ccc(F)cc1` (stereo unspecified): the figures for the Ratio IC50 in the assay listed under Rattus norvegicus [5] and in the assay filed under Rattus norvegicus [8] were 26 and 14, respectively. In addition, the IC50 in assay [7] is 47 µM; in assay [6], 90 µM; in assay [3] it was 4.1 µM; in [4] it was 3.4 µM.
